What was measured:
Trypanosoma cruzi = experiment: Antitrypanosomal activity against Trypanosoma cruzi infected in rat H9c2 infected with trypomastigotes from parasite-infected monkey LLC-MK2 cells measured after 72 hrs by DRAQ5 DNA dye based microscopic imaging analysis; format: functional, organism-based; conditions: H9c2, 72 h
[1] = system: Trypanosoma brucei brucei; experiment: Antitrypanosomal activity against Trypanosoma brucei brucei Lister 427 assessed as parasite growth inhibition measured after 48 hrs by alamar blue assay; conditions: Lister 427, 48 h
[2] = Cytotoxicity against human HepG2 cells assessed as reduction in cell viability measured after 48 hrs by CellTiter-Glo assay; format: cell-based
Outline: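 HepG2 human hepatoma cells from GSK Biological Reagents and Assay Development (Stevenage, UK); viability read-out per earlier method.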

[3] = Lipophilicity, logP of the compound; format: physicochemical; conditions: octanol/water
[4] = Cytotoxicity against rat H9c2 cells assessed as reduction in cell viability; format: cell-based
[5] = Cytotoxicity against human HEK293 cells assessed as reduction in cell viability measured after 48 hrs by resazurin assay; format: cell-based
Outline: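 HEK293 cells from ATCC; Alamar Blue viability read-out run per earlier method.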

Row | SMILES | IC50 (Trypanosoma cruzi) | IC50 [1] | logP [3] | CC50 at 48 h [2] | CC50 [4] | CC50 at 48 h [5]
1 | CCCn1c(NC(=O)Cc2ccccc2F)nc2ccccc21 | 3.2 µM | 3.6 µM | 4.3 | > 50 µM | > 50 µM | > 83 µM
2 | CCCn1c(NC(=O)/C=C/c2ccccc2)nc2ccccc21 | 1.3 µM | 2.1 µM | 4.6 | 40 µM | 20 µM | > 83 µM
3 | CCCn1c(NC(=O)Cc2ccc(F)cc2)nc2ccccc21 | 2.5 µM | 2.5 µM | 4.3 | > 50 µM | > 50 µM | > 83 µM
4 | CCCn1c(NC(=O)Cc2ccccc2C)nc2ccccc21 | 2.5 µM | 2.6 µM | 4.6 | > 50 µM | > 50 µM | > 83 µM
5 | CCCn1c(NC(=O)Cc2ccc(-c3ccccc3)cc2)nc2ccccc21 | 1 µM | 3.4 µM | 5.8 | > 50 µM | > 50 µM | > 83 µM
6 | CCCn1c(NC(=O)Cc2ccccc2OC)nc2ccccc21 | 6.3 µM | > 83 µM | 4 | > 50 µM | 13 µM | > 83 µM
7 | N=C(N)c1ccc(/N=N/Nc2ccc(C(=N)N)cc2)cc1 [DIMINAZENE DIACETURATE] | – | 0.087 µM | – | – | – | 38.5 µM
8 | C=CCc1c(NC(=O)Cc2ccc(Cl)cc2)ncc2ccccc12 | 20 µM | > 83 µM | 5.1 | > 50 µM | > 50 µM | > 83 µM
9 | CCn1c(NC(=O)Cc2ccc(Cl)cc2)nc2ccccc21 | 2.5 µM | 3.1 µM | 4.2 | > 50 µM | 40 µM | > 83 µM
10 | CCCn1c(NC(=O)Cc2ccc(Cl)nc2)nc2ccccc21 | 7.9 µM | > 83 µM | 3.7 | > 50 µM | > 50 µM | > 83 µM
11 | CCCn1c(NC(=O)Cc2ccc(C(F)(F)F)cc2)nc2ccccc21 | 1 µM | 4.5 µM | 5 | > 50 µM | > 50 µM | > 83 µM
12 | CCCc1c(NC(=O)Cc2ccc(Cl)cc2)ncc2ccccc12 | 0.5 µM | – | 5.4 | 7.94 µM | 3.2 µM | –
13 | CCCn1c(C(=O)NCc2ccc(Cl)cc2)nc2ccccc21 | 10 µM | > 83 µM | 4.1 | > 50 µM | 16 µM | > 83 µM
14 | CCCn1c(NC(=O)Cc2ccc(Cl)cc2)nc2cccc(Br)c21 | – | 2.8 µM | 5.5 | – | – | > 83 µM
15 | CCCCCCCCC(=O)Nc1nc2ccccc2n1CCC | 2.5 µM | 7.3 µM | 5.7 | > 50 µM | 20 µM | > 83 µM
16 | CCCn1c(NC(=O)Cc2ccccc2Br)nc2ccccc21 | 1.6 µM | 2 µM | 4.9 | 20 µM | > 50 µM | > 83 µM
17 | CCCn1c(NC(=O)Cc2ccc(Cl)cc2)nc2ccc(F)cc21 | 1.3 µM | 0.9 µM | 4.9 | > 50 µM | 25 µM | 14 µM
18 | CCCn1c(NC(=O)Cc2ccc(OC)cc2)nc2ccccc21 | 3.2 µM | 5.2 µM | 4 | > 50 µM | > 50 µM | > 83 µM
19 | CCCn1c(NC(=O)CCc2ccccc2)nc2ccccc21 | 5 µM | 3.5 µM | 4.6 | > 50 µM | > 50 µM | 14 µM
20 | CCCCC(=O)Nc1nc2ccccc2n1CCC | 13 µM | 11 µM | 3.9 | > 50 µM | 25 µM | 2.6 µM
21 | COc1ccc(C[C@H](N)C(=O)N[C@H]2[C@@H](O)[C@H](n3cnc4c(N(C)C)ncnc43)O[C@@H]2CO)cc1 [PUROMYCIN] | – | 0.038 µM | – | – | – | 0.23 µM

Second part, led by results:

Row | IC50 (Trypanosoma cruzi) | IC50 [1] | logP [3] | SMILES | CC50 at 48 h [2] | CC50 [4] | CC50 at 48 h [5]
22 | 2 µM | 3.6 µM | 4.6 | CCCn1c(NC(=O)Cc2cccc(C)c2)nc2ccccc21 | > 50 µM | > 50 µM | 15 µM
23 | 1 µM | 2.6 µM | 5.1 | CCCn1c(NC(=O)Cc2cccc3ccccc23)nc2ccccc21 | 20 µM | > 50 µM | 10 µM
24 | 3.2 µM | 3.8 µM | 3.8 | Cn1c(NC(=O)Cc2ccc(Cl)cc2)nc2ccccc21 | > 50 µM | > 50 µM | > 83 µM
25 | 4 µM | 4.1 µM | 4.1 | CCCn1c(NC(=O)Cc2ccccc2)nc2ccccc21 | > 50 µM | > 50 µM | > 83 µM
26 | 1.6 µM | 4.4 µM | 5.2 | CCCCn1c(NC(=O)Cc2ccc(Cl)cc2)nc2ccccc21 | > 50 µM | 13 µM | > 83 µM
27 | 32 µM | 14 µM | 3.7 | CCCn1c(NC(=O)Cc2ccc(OC(C)=O)cc2)nc2ccccc21 | > 50 µM | > 50 µM | > 83 µM
28 | – | 15 µM | 5.2 | CCCn1c(NC(=O)Cc2ccc(Cl)cc2)nc2ccc(C)cc21 | – | – | > 83 µM
29 | 2.5 µM | 5.4 µM | 4.8 | CCCn1c(NC(=O)Nc2ccc(Cl)cc2)nc2ccccc21 | 40 µM | > 50 µM | 5.2 µM
30 | 1.58 µM | – | – | O=C(Cn1ccnc1[N+](=O)[O-])NCc1ccccc1 [BENZNIDAZOLE] | – | 31.6 µM | –
31 | 3.2 µM | > 83 µM | 4.6 | CCCn1c(NC(=O)Cc2ccc(Cl)cc2)nc2c(OC)cccc21 | > 50 µM | > 50 µM | > 83 µM
32 | – | 0.014 µM | – | N=C(N)c1ccc(OCCCCCOc2ccc(C(=N)N)cc2)cc1 [PENTAMIDINE] | – | – | 0.67 µM
33 | 1.3 µM | 9.4 µM | 5.2 | CCCn1c(NC(=O)Cc2ccc(Cl)cc2)nc2cccc(C)c21 | > 50 µM | > 50 µM | > 83 µM
34 | 50 µM | – | 3.6 | O=C(Cc1ccc(Cl)cc1)Nc1nc2ccccc2[nH]1 | > 50 µM | > 50 µM | > 83 µM
35 | 2 µM | 5 µM | 4.9 | CCCn1c(NC(=O)Cc2ccc(Br)cc2)nc2ccccc21 | > 50 µM | > 50 µM | > 83 µM
36 | 0.5 µM | 2.4 µM | 5.3 | CCCn1c(NC(=O)Cc2ccc(Cl)cc2)nc2ccc(Cl)cc21 | > 50 µM | 6.3 µM | > 83 µM
37 | 0.79 µM | 16 µM | 5.5 | CCCn1c(NC(=O)Cc2ccc(Cl)cc2)nc2cc(Br)ccc21 | – | > 50 µM | > 83 µM
